Measurements gathered from unrelated publications.
Lines come from different studies, so protocols differ.
UGT1A6: UDP-glucuronosyltransferase 1A6 (UGT1A6, Homo sapiens, UniProt P19224)

| SMILES | tested on | test | test system | setting | measurement | value |
| --- | --- | --- | --- | --- | --- | --- |
| COc1ccc(S(=O)(=O)Nc2cc(OC)c(NC(=O)CCCl)cc2OC)cc1 | HeLa | cell growth or viability, XTT | – | 72 h | IC50 | 16 µM |
| Fc1ccc(-c2csc(NN=Cc3cccs3)n2)cc1 | – | haemolysis | human | 100 µM, 30 min, pH 7.4 | haemolysis | 61.4% |
| CCOP(=O)(OCC)[C@@H]1C[C@@H](n2cc(-c3ccccc3)nn2)ON1C (racemic) | HeLa | cell growth or viability | – | 72 h | CC50 | > 250 µM |
| CCCc1cn(CCN2CCN(C(=O)c3c(C)nc4cc(C)ccn34)CC2)nn1 | HeLa | cell growth or viability, resazurin | – | – | CC50 | > 100 µM |
| CC(=O)c1cc(C(=O)N[C@@H](C)Cn2ccc(-c3ccc(C#N)c(Cl)c3)n2)[nH]n1 | UGT1A6 | enzyme activity, inhibitor | human, liver microsomes | – | IC50 | > 50 µM |
| CCc1ccc(-n2cc(CN3CCN(C(=O)c4c(C)nc5ccc(Cl)cn45)CC3)nn2)cc1 | HeLa | cell growth or viability, resazurin | – | – | CC50 | 58.1 µM |
| C[C@@H](Cn1ccc(-c2ccc(C#N)c(Cl)c2)n1)NC(=O)c1cc([C@@H](C)O)[nH]n1 | UGT1A6 | enzyme activity, inhibitor | human, liver microsomes | – | IC50 | > 100 µM |
| Fc1ccc(-c2csc(NN=Cc3ccccc3C(F)(F)F)n2)cc1 | – | haemolysis | human | 10 µM, 30 min, pH 7.4 | haemolysis | 4.43% |
| Cc1ccn2c(C(=O)N3CCN(Cc4cn(-c5ccc([N+](=O)[O-])cc5)nn4)CC3)c(C)nc2c1 | HeLa | cell growth or viability, resazurin | – | – | CC50 | > 100 µM |
| Cc1cccc(F)c1N1CCC(N2Cc3cn(CC(C)(F)F)nc3N(Cc3ccccc3C(F)(F)F)C2=O)CC1 | Cytochrome P450 2B6 (CYP2B6, Homo sapiens, UniProt P20813) | enzyme activity, inhibitor | human, liver microsomes | – | IC50 | > 10 µM |
| CCN(CC)CCCC(C)Nc1ccnc2cc(Cl)ccc12 (centres unmarked) | – | haemolysis | human | 10 mM, 45 min | haemolysis | 15.4% |
| Cc1nc2ccc(Cl)cn2c1C(=O)N1CCN(CCn2cc(-c3ccc(C(C)(C)C)cc3)nn2)CC1 | HeLa | cell growth or viability, resazurin | – | – | CC50 | > 100 µM |
| Fc1ccc(-c2csc(NN=Cc3cccc(C(F)(F)F)c3)n2)cc1 | – | haemolysis | human | 50 µM, 30 min, pH 7.4 | haemolysis | 30.7% |
| CCc1ccc(-n2cc(CN3CCN(C(=O)c4c(C)nc5cc(C)ccn45)CC3)nn2)cc1 | HeLa | cell growth or viability, resazurin | – | – | CC50 | > 100 µM |
| CC(=NNc1nc(-c2ccc(F)cc2)cs1)c1cccc(Br)c1 | – | haemolysis | human | 10 µM, 30 min, pH 7.4 | haemolysis | 0% |
| C[C@@H]1[C@H](O)[C@@H](C)/C=C/C=C/C=C/C=C/C=C/C=C/C=C/[C@H](O[C@@H]2O[C@H](C)[C@@H](O)[C@H](N)[C@@H]2O)C[C@@H]2O[C@](O)(C[C@@H](O)C[C@@H](O)[C@H](O)CC[C@@H](O)C[C@@H](O)CC(=O)O[C@H]1C)C[C@H](O)[C@H]2C(=O)O | – | haemolysis | human | 4 µg/mL, 1 h | haemolysis | 93.2% |
| CCCCCCCCCCCCCCCCOP(=O)([O-])OCC[N+](C)(C)C | HeLa | cell growth or viability, XTT | – | 72 h | IC50 | 6.5 µM |
| Cc1cc(C)cc(-n2cc(CN3CCN(C(=O)c4c(C)nc5ccc(Cl)cn45)CC3)nn2)c1 | HeLa | cell growth or viability, resazurin | – | – | CC50 | > 100 µM |
| COc1c(F)cccc1C=NNc1nc(-c2ccc(F)cc2)cs1 | – | haemolysis | human | 100 µM, 30 min, pH 7.4 | haemolysis | 36.6% |
| CCOP(=O)(OCC)[C@@H]1C[C@H](n2cc(Cn3ccc(=O)[nH]c3=O)nn2)ON1C (racemic) | HeLa | cell growth or viability | – | 72 h | CC50 | > 250 µM |
| OC(Cn1cncn1)(Cn1cncn1)c1ccc(F)cc1F | – | haemolysis | human | 1 µg/mL, 1 h | haemolysis | 3.39% |
| Cc1nc2ccc(Cl)cn2c1C(=O)N1CCN(Cc2cn(-c3ccc([N+](=O)[O-])cc3)nn2)CC1 | HeLa | cell growth or viability, resazurin | – | – | CC50 | > 100 µM |
| Fc1ccc(-c2csc(NN=Cc3ccc(C(F)(F)F)cc3)n2)cc1 | – | haemolysis | human | 100 µM, 30 min, pH 7.4 | haemolysis | 41% |
| CCOP(=O)(OCC)[C@@H]1C[C@@H](n2cc(C(=O)OC)nn2)ON1C (relative stereo) | HEL | cell growth or viability | – | 72 h | CC50 | > 100 µM |
| Oc1ccc(Cl)cc1C=NNc1nc(-c2ccc(F)cc2)cs1 | – | haemolysis | human | 50 µM, 30 min, pH 7.4 | haemolysis | 21.2% |
| CCOP(=O)(OCC)[C@@H]1C[C@@H](n2cc(Cn3cc(C)c(=O)[nH]c3=O)nn2)ON1C (racemic) | HeLa | cell growth or viability | – | 72 h | CC50 | > 250 µM |
| CCOc1ccccc1C=NNc1nc(-c2ccc(F)cc2)cs1 | – | haemolysis | human | 10 µM, 30 min, pH 7.4 | haemolysis | 0% |
| Cc1ccn2c(C(=O)N3CCN(CCn4cc(C5CC5)nn4)CC3)c(C)nc2c1 | HeLa | cell growth or viability, resazurin | – | – | CC50 | > 100 µM |
| CCOP(=O)(OCC)[C@@H]1C[C@H](n2cc(Cn3ccc(NC(C)=O)nc3=O)nn2)ON1C (racemic) | HeLa | cell growth or viability | – | 72 h | CC50 | > 250 µM |
